Consider twelve molecules from ChEMBL document CHEMBL3826969, “Synthesis and anticancer potential of novel xanthone derivatives with 3,6-substituted chains” (Bioorg Med Chem, 2016).

In assay [1] the test system is A549. In words: Cytotoxicity against human A549 cells assessed as cell growth inhibition after 48 hrs by MTT assay. Format: functional, cell-based. Conditions: A549, 48 h. Put shortly: (§1)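 Cells seeded in 96-well plates (MDA-MB-231, A549, AsPC-1 5×10^3; PC-3 8×10^3; HCT116 1×10^4 per well), attached 24 h in RPMI-1640 with 10% fetal calf serum at 37°C, 5% CO2. Serially diluted compound (final 0–400 μM, DMSO <0.1%) added for 48 h; 5-FU positive control. MTT read at 560 nm, triplicate; viability = treated/vehicle mean OD.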

Assay [2] deals with A549. Description: Cell cycle arrest in human A549 cells assessed as accumulation at G0/G1 phase at 25 uM after 48 hrs by propidium iodide staining based flow cytometry (reference value: 68.1 %). The assay is classed as functional. The method in brief:
(§2)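 A549 cells exposed 48 h to derivative (25 µM), collected, fixed overnight in 70% ethanol, then stained 30 min at room temperature with 50 µg/mL propidium iodide, 200 µg/mL RNase A and 0.3% Triton X-100. Flow cytometry gave sub-G1, G0/G1, S and G2/M fractions; profile from 3 independent experiments.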
For orientation: In flow cytometry, cells or beads pass a laser one at a time.

Assay [3] in a line: Cytotoxicity against human PC3 cells assessed as cell growth inhibition after 48 hrs by MTT assay. Format: functional, cell-based. Conditions: PC-3, 48 h. The method in brief:
as §1
For orientation: Tetrazolium dyes change colour on reduction, which living cells bring about.

Another assay concerns MDA-MB-231. In words: Cytotoxicity against human MDA-MB-231 cells assessed as cell growth inhibition after 48 hrs by MTT assay. Format: functional, cell-based. Particulars: MDA-MB-231, 48 h. The method in brief: as §1
The test system of assay [4] is A549. Description: Induction of apoptosis in human A549 cells assessed as late apoptotic cells at 25 uM after 48 hrs by Annexin V-FITC/propidium iodide staining based flow cytometry (reference value: 1.2 %). Format: functional.
Assay [5] has as its system A549. In words: Cell cycle arrest in human A549 cells assessed as accumulation at S phase at 25 uM after 48 hrs by propidium iodide staining based flow cytometry (reference value: 9.3 %). The assay is classed as functional. Put shortly: as §2
The subject of assay [6] is A549. In words: Induction of apoptosis in human A549 cells assessed as necrotic cells at 25 uM after 48 hrs by Annexin V-FITC/propidium iodide staining based flow cytometry (reference value: 0.1 %). The assay is classed as functional.
The subject of assay [7] is A549. In words: Induction of apoptosis in human A549 cells assessed as early apoptotic cells at 25 uM after 48 hrs by Annexin V-FITC/propidium iodide staining based flow cytometry (reference value: 0.5 %). The assay is classed as functional.
Assay [8] deals with A549. Description: Induction of apoptosis in human A549 cells assessed as increase in caspase 3/7 activity at 25 uM after 48 hrs by Caspase-Glo 3/7 assay relative to control. The assay is classed as functional. Put shortly: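 A549 cells (8×10^3) plated in duplicate in 96-well plates, treated 25 µM for 48 h. Caspase-Glo 3/7 luminescence read after 1 h with substrate; blank (medium plus reagent) subtracted; fold increase = treated/control reading; mean ± 1 SD.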

A further assay relates to ASPC1. In words: Cytotoxicity against human AsPC1 cells assessed as cell growth inhibition after 48 hrs by MTT assay. Particulars: ASPC1, 48 h. Format: functional, cell-based. The method in brief: as §1
Assay [9] has as its system A549. In words: Cell cycle arrest in human A549 cells assessed as accumulation at G2/M phase at 25 uM after 48 hrs by propidium iodide staining based flow cytometry (reference value: 23.4 %). The assay is classed as functional. Put shortly:
as §2

Assay [10] is described as follows: Cytotoxicity against human HCT116 cells assessed as cell growth inhibition after 48 hrs by MTT assay. The assay is classed as functional, cell-based. Conditions: HCT-116, 48 h. Put shortly: as §1
Assay [11] deals with A549. Description: Induction of apoptosis in human A549 cells assessed as viable cells at 25 uM after 48 hrs by Annexin V-FITC/propidium iodide staining based flow cytometry (reference value: 98.2 %). Format: functional. Particulars: A549, 48 h, read-out: Activity.

Activity calls are given as the source filed them. The calls are words filed in the database; no cut-off is given here.

For `Cc1c(OCC(=O)N2CC(C)CC(C)C2)ccc2c(=O)c3ccc(OCC(=O)N4CC(C)CC(C)C4)cc3oc12` (stereo not given), the IC50 (as a rule, the concentration at which inhibition is half-maximal) is 4.59 µM in the assay with A549 [1]; 6.18 µM in assay [3]; 8.06 µM with MDA-MB-231; 4.76 µM with ASPC1; 6.09 µM in assay [10]. Further, the Activity came to 78.9% in the assay with A549 [2]; 12.4% in the assay with A549 [4]; 6% in the assay on A549 [5]; 1.1% in the assay with A549 [6]; 37.5% with A549 [7]; 15.5% in the assay with A549 [9]. Moreover, the “fold change (FC)” value in the assay with A549 [8] is on record as 2.04. The viability at 25 µM in the assay on A549 [11] came to 49%.
`CC1CCCC(C)N1C(=O)COc1ccc2c(=O)c3ccc(OCC(=O)N4C(C)CCCC4C)cc3oc2c1` (stereo not given): the IC50 in the assay with A549 [1] is 17.2 µM; in assay [3], 6.68 µM; in the assay with MDA-MB-231, 24.3 µM; in the assay with ASPC1, 13.8 µM; in assay [10], 15.7 µM. For the same molecule, the Activity stood at 57.4% with A549 [2]; 9.1% in the assay with A549 [4]; 9.8% in the assay on A549 [5]; 1.1% in the assay on A549 [6]; 1.5% with A549 [7]; 33.5% with A549 [9]. Further, the “fold change (FC)” value in the assay with A549 [8] turned out to be 2.31. Moreover, the viability at 25 µM in the assay with A549 [11] worked out at 87.7%.
Consider `Cc1c(OCC(=O)NC2CCCCC2C)ccc2c(=O)c3ccc(OCC(=O)NC4CCCCC4C)cc3oc12` (stereo not given), for which the half-inhibitory concentration (IC50) with A549 [1] is 22.3 µM; in assay [3] it was 23.3 µM; in the assay with MDA-MB-231, 11 µM; in the assay with ASPC1, 15.4 µM; in [10] it was 18.3 µM. Further, the Activity is 61.8% in the assay with A549 [2]; 2.4% with A549 [4]; 9.4% in the assay with A549 [5]; 1% in the assay with A549 [6]; 3.1% in the assay with A549 [7]; 29.1% with A549 [9]. The outcome in the assay on A549 [8] was inactive. Further, the viability at 25 µM in the assay on A549 [11] came out at 93.6%.
Consider `Cc1c(OCC(=O)NCC2CCCO2)ccc2c(=O)c3ccc(OCC(=O)NCC4CCCO4)cc3oc12` (stereo not given), for which the IC50 is 27.5 µM in the assay with A549 [1]; 34.5 µM in [3]; 98.4 µM in the assay with MDA-MB-231; 78.7 µM in the assay with ASPC1; 33.8 µM in assay [10]. For the same molecule, the Activity with A549 [2] was found to be 74.6%; in the assay on A549 [4], 2.5%; with A549 [5] it was 13.2%; in the assay on A549 [6], 0.9%; with A549 [7], 1.2%; in the assay on A549 [9] it was 13%. The result in the assay with A549 [8] was inactive. In the assay with A549 [11], the viability at 25 µM stood at 95.4%.
With `CCOC(=O)N1CCN(C(=O)COc2ccc3c(=O)c4ccc(OCC(=O)N5CCN(C(=O)OCC)CC5)c(C)c4oc3c2)CC1`, the IC50 in the assay on A549 [1] stood at 84.9 µM; in [3], 53.3 µM; in the assay with MDA-MB-231 it was 64.5 µM; in the assay with ASPC1 it was 34.1 µM; in assay [10], 8.16 µM. In addition, the Activity is reported as 65.5% in the assay with A549 [2]; 1.1% with A549 [4]; 11.9% with A549 [5]; 0.3% with A549 [6]; 1.6% with A549 [7]; 23.2% in the assay on A549 [9]. Besides, the outcome in the assay with A549 [8] was inactive. The viability at 25 µM with A549 [11] turned out to be 97.1%.
With `CN1CCN(C(=O)COc2ccc3c(=O)c4ccc(OCC(=O)N5CCN(C)CC5)cc4oc3c2)CC1`, the IC50 (in the assay with A549 [1]; in assay [3]; in the assay on MDA-MB-231; in the assay on ASPC1; in [10]) was more than 400 µM each time. The Activity in the assay with A549 [2] came to 66.4%; in the assay with A549 [4], 2.5%; in the assay with A549 [5], 10.1%; with A549 [6], 2.7%; in the assay with A549 [7], 0.7%; in the assay with A549 [9] it was 24.2%. Also, the viability at 25 µM with A549 [11] was found to be 94.1%.
For the molecule `O=C(COc1ccc2c(=O)c3ccc(OCC(=O)N4CCOCC4)cc3oc2c1)N1CCOCC1`, the IC50 (with A549 [1]; in assay [3]; with MDA-MB-231; in the assay with ASPC1; in assay [10]) was more than 400 µM each time. For the same molecule, the Activity with A549 [2] was determined as 65.7%; in the assay on A549 [4], 0.7%; in the assay on A549 [5] it was 9.6%; with A549 [6], 0.9%; in the assay with A549 [7], 0.5%; with A549 [9], 25.1%. Besides, the viability at 25 µM in the assay on A549 [11] is 97.9%.
For the molecule `Cc1c(OCC(=O)N2CCOCC2)ccc2c(=O)c3ccc(OCC(=O)N4CCOCC4)cc3oc12`, the concentration for half-maximal inhibition (IC50) (with A549 [1]; in assay [3]; with MDA-MB-231; in the assay with ASPC1; in assay [10]) was more than 400 µM each time. Moreover, the Activity in the assay with A549 [2] is 61%; with A549 [4] it was 0.4%; in the assay on A549 [5] it was 11.8%; in the assay on A549 [6], 0.1%; in the assay on A549 [7], 0.9%; in the assay with A549 [9], 28%. Moreover, in the assay on A549 [11], the viability at 25 µM amounted to 98.7%.
Turning to `Cc1c(OCC(=O)N2C(C)CCCC2C)ccc2c(=O)c3ccc(OCC(=O)N4C(C)CCCC4C)cc3oc12` (stereo not given), the IC50 is 10.6 µM in the assay with A549 [1]; 4.27 µM in [3]; 7.31 µM with MDA-MB-231; 7.1 µM in the assay with ASPC1; 7.63 µM in [10]. Moreover, the Activity in the assay with A549 [2] is on record as 75.7%; in the assay on A549 [4] it was 9.8%; in the assay on A549 [5], 6.9%; in the assay on A549 [6] it was 2.1%; in the assay with A549 [7], 7.3%; in the assay with A549 [9], 17.6%. Further, the “fold change (FC)” value with A549 [8] is listed as 3.45. In addition, in the assay with A549 [11], the viability at 25 µM was found to be 80.7%.
With `Cc1c(OCC(=O)N2CC(C)OC(C)C2)ccc2c(=O)c3ccc(OCC(=O)N4CC(C)OC(C)C4)cc3oc12` (stereo not given), the half-maximal inhibitory concentration (IC50) in the assay with A549 [1] is 295 µM; in assay [3], 214 µM; with MDA-MB-231, 385 µM; in the assay on ASPC1 it was 116 µM; in [10], 141 µM. The Activity in the assay with A549 [2] was determined as 66.9%; with A549 [4], 0.8%; with A549 [5], 9.7%; in the assay on A549 [6], 0.2%; in the assay on A549 [7], 0.7%; in the assay on A549 [9], 24%. In addition, in the assay on A549 [11], the viability at 25 µM turned out to be 98.3%.
Turning to `Cc1c(OCC(=O)N2CCN(C)CC2)ccc2c(=O)c3ccc(OCC(=O)N4CCN(C)CC4)cc3oc12`, the IC50 in the assay with A549 [1] was found to be 181 µM; in assay [3], 89.2 µM; with MDA-MB-231 it was 257 µM; in the assay on ASPC1 it was 97.8 µM; in [10], 119 µM. For the same molecule, the Activity was determined as 71.2% in the assay on A549 [2]; 3.1% in the assay on A549 [4]; 9% in the assay on A549 [5]; 0.6% in the assay with A549 [6]; 0.7% with A549 [7]; 20.7% in the assay with A549 [9]. The viability at 25 µM in the assay with A549 [11] came out at 95.6%.
For `O=C(COc1ccc2c(=O)c3ccc(OCC(=O)NCC4CCCO4)cc3oc2c1)NCC1CCCO1` (stereo not given), the IC50 in the assay with A549 [1] was more than 400 µM; in [3] it was 249 µM; in the assay on MDA-MB-231, more than 400 µM; in the assay on ASPC1, more than 400 µM; in assay [10] it was more than 400 µM. For the same molecule, the Activity in the assay with A549 [2] came to 64.6%; in the assay with A549 [4], 1.2%; in the assay on A549 [5], 9.5%; with A549 [6], 1.8%; in the assay with A549 [7] it was 0.5%; in the assay on A549 [9], 26.3%. Also, in the assay with A549 [11], the viability at 25 µM is 96.5%.
